One data set concerns PfSENP1. As to conditions: P. falciparum lysates; ref Ponder et al. Submitted; cited from earlier work.
The target in another data set is T1, ΔNhSENP1 (Homo sapiens, UniProt Q9P0U3).
T1 sequence (Q9P0U3 450-613 limits assumed): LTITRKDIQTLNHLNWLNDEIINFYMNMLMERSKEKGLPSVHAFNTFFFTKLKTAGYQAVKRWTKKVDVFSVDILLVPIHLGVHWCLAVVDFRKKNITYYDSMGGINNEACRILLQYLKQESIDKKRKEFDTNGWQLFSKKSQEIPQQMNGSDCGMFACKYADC
In words: ProSUMO processing. Type of data set: biochemical. The settings on record: 100nM ΔNhSENP1, 0–100μM compound, 30 min pre-treatment. The method, boiled down: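 ΔNhSENP1 (100 nM) was pretreated with inhibitor for 30 min in 50 mM Tris pH 7.4, 5 mM NaCl, 5 mM DTT (37 °C in methods, room temperature in legend). It then cleaved recombinant hSUMO1 carrying its full pro-sequence and a C-terminal His6 tag for 1 h at 37 °C. Loss of the pro-region and tag was scored as a band shift on SDS-PAGE with Gelcode Blue stain, beside a substrate-only lane.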

A short description of data set [1]: Stability of the epoxide in aqueous media. Type of data set: physicochemical. The settings on record: relative to aza-aspartic acid epoxides.
For a further data set, the target named is T2, human DUB UCHL3 (Homo sapiens, UniProt P15374).
T2 sequence (P15374 1-230): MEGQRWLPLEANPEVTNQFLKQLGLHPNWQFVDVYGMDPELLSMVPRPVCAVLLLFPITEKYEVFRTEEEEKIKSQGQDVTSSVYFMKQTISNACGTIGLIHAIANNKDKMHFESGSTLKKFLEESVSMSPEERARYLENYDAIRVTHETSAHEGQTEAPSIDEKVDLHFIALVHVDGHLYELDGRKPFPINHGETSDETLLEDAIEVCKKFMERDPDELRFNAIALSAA
Description: Cross-reactivity against purified DUB. Type of data set: biochemical. The settings on record: purified enzyme, Figure S4.

The target in another data set is T3, human SENP8 (Homo sapiens, UniProt Q96LD8).
T3 sequence (Q96LD8 1-212): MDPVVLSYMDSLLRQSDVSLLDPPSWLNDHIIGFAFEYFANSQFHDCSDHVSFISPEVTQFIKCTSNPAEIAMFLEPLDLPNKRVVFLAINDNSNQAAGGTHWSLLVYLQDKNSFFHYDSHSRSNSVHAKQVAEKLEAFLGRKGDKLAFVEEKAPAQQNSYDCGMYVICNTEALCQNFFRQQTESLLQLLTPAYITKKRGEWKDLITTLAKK
Description: Cross-reactivity against purified deNEDDylase. Type of data set: biochemical. The settings on record: purified enzyme, Figure S4.

The test system of data set [2] is DUBs in HEK293 cell lysates. Description: Competition of HA-Ubvme probe labeling in HEK293 cell lysates. Type of data set: binding, human. As to conditions: Figure S4.
For another data set, the target named is T4, endogenous SENP1 (Homo sapiens, UniProt Q9P0U3).
T4 sequence (Q9P0U3 1-644): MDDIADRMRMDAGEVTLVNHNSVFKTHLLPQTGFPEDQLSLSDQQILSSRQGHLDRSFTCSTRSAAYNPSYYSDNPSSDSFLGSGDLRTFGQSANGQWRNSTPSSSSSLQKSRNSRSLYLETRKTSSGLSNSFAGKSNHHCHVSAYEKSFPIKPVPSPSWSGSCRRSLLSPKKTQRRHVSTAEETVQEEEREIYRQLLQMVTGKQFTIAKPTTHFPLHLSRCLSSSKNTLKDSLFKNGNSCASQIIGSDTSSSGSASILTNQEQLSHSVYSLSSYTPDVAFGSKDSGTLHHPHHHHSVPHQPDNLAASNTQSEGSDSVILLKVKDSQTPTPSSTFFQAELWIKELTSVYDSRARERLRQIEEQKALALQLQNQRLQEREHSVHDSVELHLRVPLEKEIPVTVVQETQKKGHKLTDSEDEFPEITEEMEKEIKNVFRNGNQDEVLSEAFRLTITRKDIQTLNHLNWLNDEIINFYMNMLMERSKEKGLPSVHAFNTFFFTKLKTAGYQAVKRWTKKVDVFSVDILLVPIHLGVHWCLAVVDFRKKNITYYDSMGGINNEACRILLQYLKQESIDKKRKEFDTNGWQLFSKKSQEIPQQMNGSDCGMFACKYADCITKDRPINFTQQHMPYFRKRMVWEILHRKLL
In words: Cell lysate treatment, competition of HA-SUMO2vme labeling. Type of data set: binding. The settings on record: treatment of cell lysates.

The next data set deals with T5, endogenous SENP6 (Homo sapiens, UniProt Q9GZR1).
T5 sequence (Q9GZR1 1-1112): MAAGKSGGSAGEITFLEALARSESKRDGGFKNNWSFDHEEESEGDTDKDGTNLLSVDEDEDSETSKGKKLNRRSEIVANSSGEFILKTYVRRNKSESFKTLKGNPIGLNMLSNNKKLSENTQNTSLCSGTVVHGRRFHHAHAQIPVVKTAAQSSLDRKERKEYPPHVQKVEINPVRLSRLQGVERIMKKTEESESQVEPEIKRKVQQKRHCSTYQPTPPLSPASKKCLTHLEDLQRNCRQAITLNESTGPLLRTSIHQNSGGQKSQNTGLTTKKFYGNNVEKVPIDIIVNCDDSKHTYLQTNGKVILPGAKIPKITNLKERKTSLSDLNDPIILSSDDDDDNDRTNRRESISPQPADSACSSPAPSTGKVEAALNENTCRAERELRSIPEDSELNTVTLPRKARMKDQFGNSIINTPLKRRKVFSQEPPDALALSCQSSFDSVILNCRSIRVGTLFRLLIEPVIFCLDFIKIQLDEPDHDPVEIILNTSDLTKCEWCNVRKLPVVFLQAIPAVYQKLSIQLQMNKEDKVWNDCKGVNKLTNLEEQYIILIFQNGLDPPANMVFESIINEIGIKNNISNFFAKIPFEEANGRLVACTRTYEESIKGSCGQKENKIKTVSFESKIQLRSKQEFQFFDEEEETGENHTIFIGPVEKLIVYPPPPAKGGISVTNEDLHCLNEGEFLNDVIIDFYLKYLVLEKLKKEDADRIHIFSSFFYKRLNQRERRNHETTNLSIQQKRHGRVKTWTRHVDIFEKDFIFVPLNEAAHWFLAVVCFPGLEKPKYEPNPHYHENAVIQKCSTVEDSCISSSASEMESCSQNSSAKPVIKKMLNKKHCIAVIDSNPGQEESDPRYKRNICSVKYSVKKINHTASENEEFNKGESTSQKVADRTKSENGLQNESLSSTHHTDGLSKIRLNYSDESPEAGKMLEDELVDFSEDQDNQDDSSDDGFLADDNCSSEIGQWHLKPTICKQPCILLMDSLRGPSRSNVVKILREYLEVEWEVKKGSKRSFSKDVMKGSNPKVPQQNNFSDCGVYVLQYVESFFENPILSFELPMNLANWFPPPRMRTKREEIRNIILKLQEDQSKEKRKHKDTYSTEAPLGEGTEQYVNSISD
Described as above. Type of data set: binding. The settings on record: treatment of cell lysates.

For another data set, the system named is ΔNhSENPs1, 2, 5, 6 and 7. In words: Fluorogenic substrate screen against the panel of recombinant hSENPs. As to conditions: 50μM inhibitor, 1 hour preincubation, heat map Figure 4. Type of data set: biochemical, human. The method, boiled down:
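Recombinant N-terminally truncated hSENPs were preincubated 1 h at 37 °C with 50 μM inhibitor in 50 mM Tris pH 8.0, 20 mM NaCl, 10 mM DTT. The enzyme level is given only for hSENP1, at 2 μM final. Then 100 nM Ac-QTGG-AFC (SENP1, 2, 5) or Ac-LRGG-AFC (SENP6, 7) was added. AFC release was read at 405/510 nm, 37 °C. Slope (RFU/min) was taken relative to DMSO (100%), averaging independent triplicates.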

In the case of `O=C(O)CN(NC(=O)c1ccc(CNC(=O)c2cccc(C(=O)O)c2)cc1)C(=O)[C@H]1O[C@@H]1C(=O)N(Cc1cccc2ccccc12)Cc1cccc2ccccc12` [JCP666], the “potency against parasite SENP” value with PfSENP1 is listed as “effectively blocked PfSENP activity”.
In the case of `O=C(O)c1cccc(C(=O)NCc2ccc(C(=O)NNC(=O)[C@H]3O[C@@H]3C(=O)N(Cc3cccc4ccccc34)Cc3cccc4ccccc34)cc2)c1` [VEA260], on ΔNhSENP1, the “activity in ProSUMO processing assay” value was “retained full activity against hSENP1”. The “stability of the compound” value in data set [1] is reported as “more stable compound”. The “activity against UCHL3” value at human DUB UCHL3 is reported as “virtually no activity against either enzyme”. Moreover, the “activity against hSENP8” value at human SENP8 is on record as “virtually no activity against either enzyme”.
Regarding `O=C(CNC(=O)c1ccc(CNC(=O)c2cccc(C(=O)O)c2)cc1)COC(=O)c1c2ccccc2cc2ccccc12` [VEA401], in data set [2], the “block of DUB labeling by HA-Ubvme probe” value is on record as “did not block labeling of DUBs”. The “block of endogenous SENP1 labeling by HA-SUMO2vme probe” value on endogenous SENP1 was “not able to find conditions in which we could treat cell lysates with VEA401 and block labeling of endogenous SENP1 or SENP6”. Besides, the “block of endogenous SENP6 labeling by HA-SUMO2vme probe” value on endogenous SENP6 is “not able to find conditions in which we could treat cell lysates with VEA401 and block labeling of endogenous SENP1 or SENP6”.
For `C[C@H](O)C(NC(=O)[C@H](CCC(N)=O)NC(=O)Cc1ccc(O)c([N+](=O)[O-])c1)C(=O)NCC(=O)NCC(=O)COC(=O)c1c2ccccc2cc2ccccc12` (some centres unmarked) [VEA499], in the data set with ΔNhSENPs1, 2, 5, 6 and 7, the “relative inhibitor potency in the fixed concentration screen” value is reported as “substantially more potent than the tripeptide (VEA498) equivalent”. At human DUB UCHL3, the “activity against UCHL3” value is “only activity against hSENP8”. In addition, at human SENP8, the “activity against hSENP8” value is recorded as “only activity against hSENP8”.
Turning to `CC(C)C[C@H](NC(=O)Cc1ccc(O)c([N+](=O)[O-])c1)C(=O)N[C@@H](CCCN=C(N)N)C(=O)NCC(=O)NCC(=O)COC(=O)c1c2ccccc2cc2ccccc12` [VEA561], in the data set with ΔNhSENPs1, 2, 5, 6 and 7, the “relative inhibitor potency in the fixed concentration screen” value is “most potent towards hSENP6 and hSENP7”. Further, the “activity against UCHL3” value on human DUB UCHL3 is on record as “only activity against hSENP8”. Besides, the “activity against hSENP8” value on human SENP8 is reported as “only activity against hSENP8”.

Source of the values: PMC3131534 (Chemistry & biology, 2011).
